Activity calls are given as the source filed them. The rule behind the calls is not given here.
What was measured:
[1] = test system: MCF7; experiment: Cytotoxicity against human MCF7 cells by MTT assay; format: functional, cell-based
Outline: (§1)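 MTT read-out in human cell lines A549, HepG2, HeLa, MCF-7 and HEK293T. Compounds were tested at 100 μM. Other details follow a prior report.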

[2] = Inhibition of Saccharomyces cerevisiae alpha-glucosidase using p-nitrophenyl-glycoside as substrate incubated for 20 mins followed by substrate addition measured immediately
Outline: (§2)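 Yeast α-glucosidase from S. cerevisiae, from an enzyme stock of 2.0 units/mL, in 0.01 M potassium phosphate buffer at pH 7.0. Sample in DMSO was preincubated with enzyme for 20 min at 37 °C. p-Nitrophenyl glycoside (3 mg/mL stock) was then added and A410 read immediately at 37 °C. Inhibition % = (B−S)/B×100, with B as the DMSO blank. Screened at 200 μM; compounds above 45% inhibition went on to IC50. Triplicates.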

[3] = test system: HEK-293T; experiment: Cytotoxicity against human HEK293T cells by MTT assay; format: functional, cell-based; outline: as §1
[4] = test system: Saccharomyces cerevisiae; experiment: Inhibition of Saccharomyces cerevisiae alpha-glucosidase at 200 uM using p-nitrophenyl-glycoside as substrate incubated for 20 mins followed by substrate addition measured immediately relative to control; outline: as §2
[5] = test system: HepG2; experiment: Cytotoxicity against human HepG2 cells by MTT assay; format: functional, cell-based; outline: as §1
[6] = biological target: T1, Phosphotyrosine protein phosphatase (Mycobacterium tuberculosis) (UniProt A0A045ISB3); experiment: Inhibition of Mycobacterium tuberculosis H37Ra PTPB expressed in Escherichia coli BL21 (DE3) at 50 uM using p-nitrophenyl phosphate as substrate preincubated for 10 mins followed by substrate addition measured for 5 mins by spectrophotometric analysis
T1 sequence (whole entry): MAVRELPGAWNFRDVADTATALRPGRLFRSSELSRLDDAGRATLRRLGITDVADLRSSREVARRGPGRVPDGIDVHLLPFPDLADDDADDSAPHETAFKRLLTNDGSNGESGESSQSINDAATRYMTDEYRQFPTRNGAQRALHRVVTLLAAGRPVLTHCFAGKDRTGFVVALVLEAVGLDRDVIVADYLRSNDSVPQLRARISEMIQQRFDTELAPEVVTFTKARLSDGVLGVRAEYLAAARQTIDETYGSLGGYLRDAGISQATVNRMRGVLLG
Outline: (§3)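 Triplicate wells; reaction buffer 50 mM Tris/100 mM NaCl, pH 7.0; p-nitrophenyl phosphate as substrate; oleanolic acid as positive control. Full details on enzyme overexpression, purification and assay are given in an earlier report.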

[7] = test system: A549; experiment: Cytotoxicity against human A549 cells by MTT assay; format: functional, cell-based; outline: as §1
[8] = test system: HeLa; experiment: Cytotoxicity against human HeLa cells by MTT assay; format: functional, cell-based; outline: as §1
[9] = biological target: T2, Phosphotyrosine protein phosphatase (Mycobacterium tuberculosis, UniProt A0A045ISB3); experiment: Inhibition of Mycobacterium tuberculosis H37Ra PTPB expressed in Escherichia coli BL21 (DE3) using p-nitrophenyl phosphate as substrate preincubated for 10 mins followed by substrate addition measured for 5 mins by spectrophotometric analysis; outline: as §3
T2 sequence (A0A045ISB3 whole entry): T1 sequence (whole entry)

| Structure (SMILES) | Activity [1] | IC50 [2] | Activity [3] | inhibition [4] | Activity [5] | inhibition [6] | Activity [7] | Activity [8] | IC50 [9] |
| --- | --- | --- | --- | --- | --- | --- | --- | --- | --- |
| COc1cc(O)c2c(=O)oc(C[C@@H]3O[C@@H]3C(C)=O)cc2c1 | inactive | 38.1 µM | inactive | 95% | inactive | inactive | inactive | inactive | – |
| COc1cc(O)c2c(=O)oc(C[C@@H](O)CO)cc2c1 | inactive | – | inactive | 43% | inactive | inactive | inactive | inactive | – |
| COc1cc(O)c2c(=O)oc(C[C@H](C)O)cc2c1 | inactive | – | inactive | 33% | inactive | inactive | inactive | inactive | – |
| COC(=O)[C@@H]1[C@H](C(=O)OC)[C@H](c2cc3cc(OC)cc(O)c3c(=O)o2)[C@@H]1c1cc2cc(OC)cc(O)c2c(=O)o1 | inactive | – | inactive | 23% | inactive | inactive | inactive | inactive | – |
| C[C@H](O)Cc1cc2c(O)c(O)cc(O)c2c(=O)o1 | inactive | 40.5 µM | inactive | 91% | inactive | – | inactive | inactive | 20.7 µM |
| COC(=O)[C@@H]1[C@H](C(=O)OC)[C@@H](c2cc3cc(OC)cc(O)c3c(=O)o2)[C@H]1c1cc2cc(OC)cc(O)c2c(=O)o1 | inactive | – | inactive | 18% | inactive | inactive | inactive | inactive | – |
| COc1cc(O)c2c(=O)oc(C[C@@H](O)CO)cc2c1O | inactive | 78.1 µM | inactive | 83% | inactive | inactive | inactive | inactive | – |
| COc1cc(O)c2c(=O)oc(C[C@@H](Cl)CO)cc2c1O | inactive | 110 µM | inactive | 66% | inactive | inactive | inactive | inactive | – |
| C[C@H]1O[C@H](O[C@H]2[C@H](O)[C@@H](O)[C@@H](O[C@H]3[C@H](O)[C@@H](O)C(O)O[C@@H]3CO)O[C@@H]2CO)[C@H](O)[C@@H](O)[C@@H]1N[C@H]1C=C(CO)[C@@H](O)[C@H](O)[C@H]1O (stereo partly specified) [ACARBOSE] | – | 478 µM | – | 19% | – | – | – | – | – |
| COc1cc(O)c2c(=O)oc(C[C@@H](O)CC(C)=O)cc2c1 | inactive | – | inactive | 38% | inactive | inactive | inactive | inactive | – |
| COc1cc(O)c2c(=O)oc(C[C@@H](O)C(Cl)Cl)cc2c1 | inactive | 102 µM | inactive | 69% | inactive | inactive | inactive | inactive | – |
| CC1(C)CC[C@]2(C(=O)O)CC[C@]3(C)C(=CC[C@@H]4[C@@]5(C)CC[C@H](O)C(C)(C)[C@@H]5CC[C@]43C)[C@@H]2C1 [OLEANOLIC_ACID] | – | – | – | – | – | – | – | – | 22.1 µM |
| COc1cc(O)c2c(=O)oc(C[C@@H](O)C(Cl)Cl)cc2c1O | inactive | 45.1 µM | inactive | 91% | inactive | inactive | inactive | inactive | – |
| COc1cc(O)c2c(=O)oc(C[C@@H](Cl)CO)cc2c1 | inactive | 158 µM | inactive | 58% | inactive | inactive | inactive | inactive | – |
| COc1cc(O)c2c(=O)oc(C[C@@H](O)CCl)cc2c1 | inactive | – | inactive | 41% | inactive | inactive | inactive | inactive | – |

Reference: ChEMBL document CHEMBL4145587, “Peniisocoumarins A-J: Isocoumarins from Penicillium commune QQF-3, an Endophytic Fungus of the Mangrove Plant Kandelia candel” (J Nat Prod, 2018)
